The results in this text go back to ChEMBL document CHEMBL5620366, “Design, synthesis and biological evaluation of peptidomimetic benzothiazolyl ketones as 3CLpro inhibitors against SARS-CoV-2” (Eur J Med Chem, 2023).

A short description of data set [1]: AUC (0 to t) in ICR mouse at 10 mg/kg, iv measured for 24 hrs by LC-MS/MS analysis. The data set is classed as ADME, organism-based. The conditions noted are these: in vivo. In a few lines:
(§1)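 Male/female unspecified ICR mice, three per group, randomly assigned, given a single intravenous dose of 10 mg/kg. Whole blood was drawn at 0.083, 0.25, 0.5, 1, 2, 4, 8 and 24 h. Plasma (20 μL) was precipitated with MeOH containing internal standard, then analysed by LC-MS/MS. Parameters came from non-compartmental analysis.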

Data set [2] can be described thus: Half life in ICR mouse at 10 mg/kg, iv measured for 24 hrs by LC-MS/MS analysis. Type of data set: ADME, organism-based. The conditions noted are these: in vivo. In a few lines: as §1
Data set [3] is described as follows: Oral bioavailability in ICR mouse at 20 mg/kg measured for 24 hrs by LC-MS/MS analysis. The data set is classed as ADME, organism-based. The conditions noted are these: in vivo. In a few lines: (§2)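 ICR mice, three per group, randomly assigned, received a single 20 mg/kg oral dose, with a parallel 10 mg/kg IV group for bioavailability. Blood was sampled at 0.25, 0.5, 1, 2, 4, 6, 8 and 24 h. Plasma was protein-precipitated with MeOH plus internal standard and quantified by LC-MS/MS. Parameters came from non-compartmental analysis.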

A short description of data set [4]: Cmax in ICR mouse at 20 mg/kg, po measured for 24 hrs by LC-MS/MS analysis. The data set is classed as ADME, organism-based. The conditions noted are these: in vivo. In a few lines:
as §2

Data set [5] can be described thus: Half life in ICR mouse at 20 mg/kg, po measured for 24 hrs by LC-MS/MS analysis. The data set is classed as ADME, organism-based. The conditions noted are these: in vivo. In a few lines:
as §2

Data set [6] is described as follows: AUC (0 to t) in ICR mouse at 20 mg/kg, po measured for 24 hrs by LC-MS/MS analysis. Type of data set: ADME, organism-based. The conditions noted are these: in vivo. The gist of the method:
as §2

A short description of data set [7]: AUC (0 to infinity) in ICR mouse at 10 mg/kg, iv measured for 24 hrs by LC-MS/MS analysis. The conditions noted are these: in vivo. The data set is classed as ADME, organism-based. The gist of the method:
as §1

For data set [8], the target named is Replicase polyprotein 1ab (Severe acute respiratory syndrome coronavirus 2, UniProt P0DTD1). Nature of the data set: Inhibition of recombinant SARS-CoV-2 3CLpro using Dacyl-KTSAVLQSGFRKME-Edans as substrate preincubated for 10 mins followed by substrate addition measured for 5 mins by FRET assay.
Data set [9] in a line: AUC (0 to infinity) in ICR mouse at 20 mg/kg, po measured for 24 hrs by LC-MS/MS analysis. The conditions noted are these: in vivo. Type of data set: ADME, organism-based. The gist of the method: as §2
A further data set has as its system Vero C1008. Nature of the data set: Cytotoxicity against African green monkey Vero E6 cells incubated for 48 hrs by Luminescent cell viability assay. The conditions noted are these: chlorocebus sabaeus, vero c1008, 48 h. Type of data set: toxicity, cell-based. In a few lines:
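Vero E6 cells were seeded at 2.5 × 10³/well and grown 48 h, then exposed to compound at 0.5–200 μM for a further 48 h (n = 3). Viability was read by a luminescent cell-viability reagent after 10 min. Values came from curve fitting.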

The nature of data set [10]: Selectivity index, ratio of CC50 for African green monkey Vero E6 cells to EC50 for SARS-CoV-2 WIV04 infected in African green monkey Vero E6 cells. Type of data set: toxicity. The conditions noted are these: read-out: Ratio CC50/EC50.
Another data set has as its system SARS-CoV-2. In words: Antiviral activity against SARS-CoV-2 WIV04 infected in African green monkey Vero E6 cells assessed as reduction in viral replication preincubated cells for 1 hr followed by viral infection for 24 hrs by real-time fluorescence quantitative PCR method. The conditions noted are these: Severe acute respiratory syndrome coronavirus 2, WIV04, Vero C1008. The data set is classed as functional, organism-based.

For data set [11], the target named is Procathepsin L (Homo sapiens) (UniProt P07711). In words: Inhibition of cathepsin L (unknown origin) using Z-FR-AMC at 20 uM as substrate measured for 10 mins by fluorescence based assay relative to control.
Data set [12] addresses Chymotrypsinogen A (Bos taurus) (UniProt P00766). Nature of the data set: Inhibition of bovine pancreatic alpha-chymotrypsin using N-succinyl-AAPF-AMC as substrate at 20 uM preincubated for 10 mins followed by substrate addition measured for 10 mins by fluorescence based assay relative to control. The conditions noted are these: time 20.0 min. In a few lines: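 Chymotrypsin (5 nM final) was preincubated 10 min with 20 μM compound in PBS, pH 7.4. The reaction was started with N-succinyl-AAPF-AMC (10 μM final). Fluorescence (ex 380/em 460 nm) was read every 1 min for 10 min.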

Where only a bound is given, the exact number is not on record here.

Procathepsin L (Homo sapiens), sequence (P07711 114-333 limits assumed): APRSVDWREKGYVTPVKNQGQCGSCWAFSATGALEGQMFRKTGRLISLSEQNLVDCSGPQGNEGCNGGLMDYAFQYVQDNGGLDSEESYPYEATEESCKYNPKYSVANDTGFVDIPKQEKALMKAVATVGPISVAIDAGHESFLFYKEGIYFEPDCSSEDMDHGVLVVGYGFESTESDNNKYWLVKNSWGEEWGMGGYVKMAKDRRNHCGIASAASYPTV

In the case of `CC(C)(C)[C@H](NC(=O)C(F)(F)F)C(=O)N1[C@@H]2CC[C@@H](C2)[C@H]1C(=O)N[C@@H](C[C@@H]1CCNC1=O)C(=O)c1nc2ccccc2s1`, the AUCt in data set [1] came to 2281 ng·h/mL; in [6], 2155 ng·h/mL. Also, the results for the t1/2 in [2] and in [5] were 28.2 min and 54.6 min, respectively. The compound also registered a F in data set [3] of 47.25%. Further, the highest concentration (Cmax) (in general, the maximum level reached in the sampled fluid or tissue) in data set [4] is 1597 ng/mL. Also, the figures for the area under the curve (AUC) in data set [7] and in [9] were 2284 ng·h/mL and 2161 ng·h/mL, respectively. In [8], the IC50 (as a rule, the concentration needed to halve the response being measured) came to 110 nM.

`COc1ccc(C[C@H](NS(=O)(=O)C(F)(F)F)C(=O)N2[C@@H]3CC[C@@H](C3)[C@H]2C(=O)N[C@@H](C[C@@H]2CCNC2=O)C(=O)c2nc3ccccc3s2)cc1`: in data set [8], the concentration for half-maximal inhibition (IC50) is 5340 nM.

As to `O=C1NCC[C@H]1C[C@H](NC(=O)[C@@H]1[C@H]2CC[C@H](C2)N1C(=O)[C@H](CC1CCCCC1)NS(=O)(=O)C(F)(F)F)C(=O)c1nc2ccccc2s1`, the IC50 in data set [8] was determined as 5140 nM.

Regarding `CC(C)(C)OC[C@H](NS(=O)(=O)C(F)(F)F)C(=O)N1[C@@H]2CC[C@@H](C2)[C@H]1C(=O)N[C@@H](C[C@@H]1CCNC1=O)C(=O)c1nc2ccccc2s1`, the IC50 in [8] turned out to be 2740 nM.

Take `CC(C)(F)C(=O)N[C@H](C(=O)N1[C@@H]2CC[C@@H](C2)[C@H]1C(=O)N[C@@H](C[C@@H]1CCNC1=O)C(=O)c1nc2ccccc2s1)C(C)(C)C`: the IC50 in data set [8] was found to be 1270 nM.

`CC(C)(C)[C@H](NC(=O)C(F)(F)F)C(=O)N1C[C@H]2[C@@H]([C@H]1C(=O)N[C@H](C#N)C[C@@H]1CCNC1=O)C2(C)C` [NIRMATRELVIR]: the values for the AUCt in [1] and in data set [6] were 2240 ng·h/mL and 1023 ng·h/mL, respectively. In addition, the t1/2 in data set [2] stood at 25.2 min; in data set [5], 30.6 min. In addition, the F in [3] came to 22.85%. This compound also returned a Cmax in [4] of 1819 ng/mL. Also, the AUC (as a rule, the area under the concentration-time curve, a measure of exposure) in data set [7] was found to be 2241 ng·h/mL; in data set [9] it was 1029 ng·h/mL. Also, the 50% cytotoxic concentration (CC50) (in general, the concentration giving 50% cytotoxicity) in the data set with Vero C1008 is more than 500000 nM.

For the compound `CC(C)(C)[C@H](NS(=O)(=O)C(F)(F)F)C(=O)N1[C@@H]2CC[C@@H](C2)[C@H]1C(=O)N[C@@H](C[C@@H]1CCNC1=O)C(=O)c1nc2ccccc2s1`, the AUCt in data set [1] stood at 3783 ng·h/mL; in [6] it was 5143 ng·h/mL. In addition, the values for the t1/2 in data set [2] and in [5] were 44.4 min and 45.6 min, respectively. In data set [3], the F stood at 67.98%. Moreover, in data set [10], the selectivity ratio is 429. This compound came in with a Cmax in data set [4] of 3342 ng/mL. In the data set with SARS-CoV-2, the 50% effective concentration (EC50) – broadly, the concentration that produces a half-maximal response – turned out to be 320 nM. The figures for the AUC in data set [7] and in data set [9] were 3857 ng·h/mL and 5153 ng·h/mL, respectively. For the same compound, the midpoint of cytotoxicity in the data set on Vero C1008, the CC50, lay at 137000 nM. The half-inhibitory concentration (IC50) in data set [8] came out at 868 nM.

On to `[2H]C([2H])([2H])C(=O)N[C@H](C(=O)N1[C@@H]2CC[C@@H](C2)[C@H]1C(=O)N[C@@H](C[C@@H]1CCNC1=O)C(=O)c1nc2ccccc2s1)C(C)(C)C`, for which the IC50 in data set [8] was found to be 527 nM.

On to `CC(C)(C)OC(=O)N[C@H](C(=O)N1[C@@H]2CC[C@@H](C2)[C@H]1C(=O)N[C@@H](C[C@@H]1CCNC1=O)C(=O)c1nc2ccccc2s1)C(C)(C)C`, for which, in [8], the IC50 turned out to be 5000 nM.

In the case of `O=C1NCC[C@H]1C[C@H](NC(=O)[C@@H]1[C@H]2CC[C@H](C2)N1C(=O)[C@@H](NS(=O)(=O)C(F)(F)F)C12CC3CC(CC(C3)C1)C2)C(=O)c1nc2ccccc2s1`, the results for the inhibition in data set [11] and in data set [12] were 27% and 55.8%, respectively. The AUCt is 33780 ng·h/mL in data set [1] and 32473 ng·h/mL in data set [6]. Also, the t1/2 in data set [2] was 82.8 min; in [5], 126 min. The F in [3] is given as 48.1%. In data set [10], the selectivity ratio amounted to 300. Besides, the Cmax in [4] turned out to be 9327 ng/mL. For the same compound, in the data set on SARS-CoV-2, the EC50 came to 180 nM. Moreover, the exposure (AUC) in data set [7] came to 34308 ng·h/mL; in [9], 33207 ng·h/mL. Further, the 50% cytotoxic concentration (CC50) in the data set with Vero C1008 is 54000 nM. Besides, the IC50 in data set [8] amounted to 1650 nM.

Take `CN(C)S(=O)(=O)N[C@H](C(=O)N1[C@@H]2CC[C@@H](C2)[C@H]1C(=O)N[C@@H](C[C@@H]1CCNC1=O)C(=O)c1nc2ccccc2s1)C(C)(C)C`: in data set [8], the 50% inhibitory concentration (IC50) came to 584 nM.
